Data on nine molecules can be found in ChEMBL document CHEMBL6177916, “Synthesis, in silico and bio-evaluation studies of new isothiocyanate derivatives with respect to COX inhibition and H2S release profiles” (RSC Med Chem, 2025).

The source made the active and inactive calls. The calls are words filed in the database; no cut-off is given here.

The nature of experiment [1]: Induction of H2S release in PBS at pH 7.4 at 100 uM measured over 4 hrs by microplate reader based analysis. In kind it is functional. In short, it runs like this: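 Compounds (DMSO-dissolved) were diluted to 100 μM final in phosphate buffer, pH 7.4, containing 1 mM L-cysteine. This was combined with a detection mix of N,N-dimethyl-1,4-phenylenediamine sulfate (20 mM) plus 1% w/v Zn(OAc)2, reacted with 30 mM FeCl3. A670 was read every 5 min until no meaningful increase was seen.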

Experiment [2] has as its system RAW264.7. The experiment in a line: Antiinflammatory activity against LPS induced mouse RAW264.7 cells assessed as decrease in cell viability at 10 to 20 uM relative to control. In kind it is functional. The settings on record: dose 10-20 µM. In short, it runs like this:
(§1)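 RAW 264.7 murine macrophages were seeded at 4 × 10^5 cells per mL and grown 24 h at 37 °C. They were then stimulated with 1 μg mL−1 LPS, with or without compound (DMSO-dissolved) at 10 and 20 μM, for 24 h. MTT was added for 2 h, formazan was dissolved in DMSO, and A570/620 was read. Controls were no inhibitor/no LPS and LPS alone, with comparisons made against LPS alone. Data are ≥3 biological replicates, mean ± SEM, one-way ANOVA with Dunnett.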

The test system of experiment [3] is RAW264.7. Description: Cytotoxicity against mouse RAW264.7 cells assessed as cell viability at 10 to 20 uM measured after 24 hrs by MTT assay. To be noted: dose 10-20 µM. In kind it is functional, cell-based. An outline of the steps:
as §1

Experiment [4] deals with T1, Prostaglandin G/H synthase 2 (Homo sapiens, UniProt P35354).
T1 sequence (P35354 whole entry): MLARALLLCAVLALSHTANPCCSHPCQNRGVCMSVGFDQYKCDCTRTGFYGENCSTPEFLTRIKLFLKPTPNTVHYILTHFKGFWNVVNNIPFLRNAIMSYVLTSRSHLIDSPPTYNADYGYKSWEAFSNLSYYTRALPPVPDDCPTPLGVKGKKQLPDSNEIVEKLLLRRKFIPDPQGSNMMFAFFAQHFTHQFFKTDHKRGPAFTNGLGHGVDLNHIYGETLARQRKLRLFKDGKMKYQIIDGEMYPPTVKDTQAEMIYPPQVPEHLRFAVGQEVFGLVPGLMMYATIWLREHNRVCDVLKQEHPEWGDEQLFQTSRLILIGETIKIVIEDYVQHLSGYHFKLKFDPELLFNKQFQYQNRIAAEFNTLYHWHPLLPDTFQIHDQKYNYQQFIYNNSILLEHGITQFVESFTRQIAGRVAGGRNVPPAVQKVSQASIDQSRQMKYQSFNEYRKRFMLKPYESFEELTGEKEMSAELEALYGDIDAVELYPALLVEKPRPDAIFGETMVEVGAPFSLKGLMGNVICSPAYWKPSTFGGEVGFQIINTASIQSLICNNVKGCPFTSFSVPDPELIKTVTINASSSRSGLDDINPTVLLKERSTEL
Description: Inhibition of human recombinant COX-2 using arachidonic acid as substrate at 10 uM preincubated for 10 mins followed by substrate addition and measured after 30 secs.

In experiment [1], `O=C(OCCc1ccc(N=C=S)cc1)c1ccc(F)cc1` came in with an Activity of 10.9 µM.
Take `O=C(OCCc1ccc(N=C=S)cc1)c1ccc([N+](=O)[O-])cc1`: the Activity in the experiment on RAW264.7 [2] is less than 80%; in experiment [1], 11.5 µM. Besides, the result in the experiment on RAW264.7 [3] was inactive.
On to `OCCc1ccc(N=C=S)cc1`, for which the Activity with RAW264.7 [2] was less than 80%; in experiment [1], 36.8 µM. The result with RAW264.7 [3] was inactive.
As for `CC(C)CC(=O)OCCc1ccc(N=C=S)cc1`, the outcome with RAW264.7 [3] was inactive. Besides, the Activity in experiment [1] was 11.7 µM.
Regarding `O=C(OCCc1ccc(N=C=S)cc1)c1ccccc1`, the values for the Activity (in the experiment with RAW264.7 [2]; in experiment [1]) were less than 80% and 11.3 µM, respectively. Further, in the experiment on RAW264.7 [3], the result was inactive.
For the molecule `N#Cc1cc(CCO)ccc1N=C=S`, the values for the Activity (with RAW264.7 [2]; in experiment [1]) were less than 80% and 35.7 µM, respectively. Also, in the experiment on RAW264.7 [3], the result was inactive.
Take `COc1ccc(C(=O)OCCc2ccc(N=C=S)cc2)cc1`: in the experiment on RAW264.7 [3], the outcome was inactive. The Activity in experiment [1] was determined as 11.2 µM.
On to `C[S+]([O-])CCCCN=C=S` (configuration not stated) [SULFORAPHANE], for which the IC50 in experiment [4] stood at 6.35 µM. This molecule also displayed an Activity in experiment [1] of 43.5 µM.
Consider `OCCc1ccc(N=C=S)c(Br)c1`, for which the Activity was less than 80% with RAW264.7 [2] and 35.5 µM in experiment [1]. Besides, the result in the experiment with RAW264.7 [3] was inactive.
